Test results taken from ChEMBL document CHEMBL1122898, “Antiulcer agents. 1. Gastric antisecretory and cytoprotective properties of substituted imidazo[1,2-a]pyridines” (1985).

Experiments:
Assay type in all cases: functional
[1] = test system: Canis familiaris; assay: Inhibition of histamine stimulated gastric acid secretion in adult mongrel dogs at dose 5 mg/kg given intravenously; conditions: Canis lupus familiaris, Stomach, route intravenous
Method in brief: (§1)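 Dogs with Heidenhain pouches, 12–18 kg, fasted 18 h. Compound given iv in 3 mL or by gavage in 5 mL of 0.4% methylcellulose/saline, 1 h after infusion start. 30-min collections titrated. Summed 3-h AO against the same dog's control AO gives % inhibition. Usually one dog per compound.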

[2] = test system: Rattus norvegicus; assay: Gastric antisecretory activity in the pylorus-ligated rat and the reduction in acid output was measured after 4 hr by intraperitoneal (ip) administration of 40 mg/kg dose.
Method in brief: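 Male Charles River CD rats, 150–200 g, fasted 24 h. Pylorus ligated under Brevital anesthesia. 40 mg/kg given ip in 2.5% Tween 80 at ligation. Stomach contents collected at 4 h and titrated with 0.1 N NaOH to pH 7.0. % inhibition from mean AO, 6 treated vs 8 control rats. Student's t test.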

[3] = test system: Canis familiaris; assay: Inhibition of histamine stimulated gastric acid secretion in adult mongrel dogs at dose 8 mg/kg given orally; conditions: Canis lupus familiaris, Stomach, route oral; method in brief: as §1
[4] = organism: Rattus norvegicus; assay: Oral gastric cytoprotective activity in the rat against ethanol-induced lesions; conditions: Stomach
Method in brief: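 Rats fasted and water-deprived for 20 h. Compound given orally, 1–30 mg/kg in 0.4% methylcellulose/saline, 30 min before 1 mL absolute ethanol po. Killed 1 h after ethanol. Linear hemorrhagic lesion lengths totalled per stomach, expressed as group mean. ED50 by linear regression.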

[5] = test system: Canis familiaris; assay: Inhibition of histamine stimulated gastric acid secretion in adult mongrel dogs at dose 2 mg/kg given intravenously; conditions: Canis lupus familiaris, Stomach, route intravenous; method in brief: as §1
[6] = test system: Canis familiaris; assay: Inhibition of histamine stimulated gastric acid secretion in mongrel dogs following 4 mg/kg p.o. administration.; conditions: Canis lupus familiaris, Stomach, route oral; method in brief: as §1

## C/N=C(/S)Cc1c(C)nc2c(OCc3ccccc3)cccn12
[1]
  inhibition in vivo at 5 mg/kg: 0%
[2]
  inhibition in vivo at 40 mg/kg: 7%

## CCOCc1c(C)nc2c(OCc3ccccc3)cccn12
[1]
  inhibition in vivo at 5 mg/kg: 35%
[2]
  inhibition in vivo at 40 mg/kg: 84%
[3]
  inhibition in vivo at 8 mg/kg: 0%

## Cc1nc2c(OCc3cccnc3)cccn2c1CC#N
[4]
  ED50: 7.4 mg/kg
[1]
  inhibition in vivo at 5 mg/kg: 8%
[2]
  inhibition in vivo at 40 mg/kg: 46%

## CCSCc1c(C)nc2c(OCc3ccccc3)cccn12
[1]
  inhibition in vivo at 5 mg/kg: 0%
[2]
  inhibition in vivo at 40 mg/kg: 36%

## Cc1nc2c(OCc3ccccc3)cccn2c1Cl
[1]
  inhibition in vivo at 5 mg/kg: 37%
[2]
  inhibition in vivo at 40 mg/kg: 93%
[3]
  inhibition in vivo at 8 mg/kg: 43%

## CSCc1c(C)nc2c(OCc3ccccc3)cccn12
[1]
  inhibition in vivo at 5 mg/kg: 8%
[2]
  inhibition in vivo at 40 mg/kg: 29%

## c1ccc(COc2cccn3c4c(nc23)CCCC4)cc1
[3]
  inhibition in vivo at 8 mg/kg: 28%
[5]
  inhibition in vivo at 2 mg/kg: 24%

## Cc1nc2c(OCc3ccccc3)cccn2c1Br
[1]
  inhibition in vivo at 5 mg/kg: 63%
[2]
  inhibition in vivo at 40 mg/kg: 26%
[3]
  inhibition in vivo at 8 mg/kg: 0%

## Cc1nc2c(OCc3ccc(S(C)(=O)=O)cc3)cccn2c1CC#N
[2]
  inhibition in vivo at 40 mg/kg: 2%

## Cc1nc2c(OCc3ccc(C(C)(C)C)cc3)cccn2c1CC#N
[6]
  inhibition in vivo at 4 mg/kg: 37%
[1]
  inhibition in vivo at 5 mg/kg: 52%
[2]
  inhibition in vivo at 40 mg/kg: 47%
[3]
  inhibition in vivo at 8 mg/kg: 47%

## Cc1nc2c(Oc3ccccc3)cccn2c1CC#N
[4]
  ED50: 3.4 mg/kg
[1]
  inhibition in vivo at 5 mg/kg: 0%
[2]
  inhibition in vivo at 40 mg/kg: 24%

## COCc1c(C)nc2c(OCc3ccccc3)cccn12
[1]
  inhibition in vivo at 5 mg/kg: 29%
[2]
  inhibition in vivo at 40 mg/kg: 99%
[3]
  inhibition in vivo at 8 mg/kg: 37%

## Cc1nc2c(OCc3ccoc3)cccn2c1CC#N
[4]
  ED50: 1.4 mg/kg
[1]
  inhibition in vivo at 5 mg/kg: 60%
[2]
  inhibition in vivo at 40 mg/kg: 99%
[3]
  inhibition in vivo at 8 mg/kg: 42%

## CCCCC(=O)OCc1c(C)nc2c(OCc3ccccc3)cccn12
[1]
  inhibition in vivo at 5 mg/kg: 96%
[2]
  inhibition in vivo at 40 mg/kg: 45%
[3]
  inhibition in vivo at 8 mg/kg: 13%

## CNC(=O)Cc1c(C)nc2c(OCc3ccccc3)cccn12
[1]
  inhibition in vivo at 5 mg/kg: 14%
[2]
  inhibition in vivo at 40 mg/kg: 24%

## Cc1nc2ccc(CCc3ccccc3)cn2c1CC#N
[4]
  ED50: 2.7 mg/kg
[1]
  inhibition in vivo at 5 mg/kg: 0%
[2]
  inhibition in vivo at 40 mg/kg: 8%

## Cc1nc2c(COc3ccccc3)cccn2c1C
[4]
  ED50: 6 mg/kg
[2]
  inhibition in vivo at 40 mg/kg: 48%
[3]
  inhibition in vivo at 8 mg/kg: 21%
[5]
  inhibition in vivo at 2 mg/kg: 44%

## CCc1c(C)nc2c(OCc3ccccc3)cccn12
[4]
  ED50: 2 mg/kg
[5]
  inhibition in vivo at 2 mg/kg: 37%

## Cc1nc2c(OCc3ccccc3)cccn2c1CC(=S)N(C)C
[1]
  inhibition in vivo at 5 mg/kg: 0%
[2]
  inhibition in vivo at 40 mg/kg: 21%

## Cc1nc2c(OCc3ccccc3)cccn2c1C(N)=O
[1]
  inhibition in vivo at 5 mg/kg: 2%
[2]
  inhibition in vivo at 40 mg/kg: 42%

## CCOC(=O)c1c(C)nc2c(OCc3ccccc3)cccn12
[2]
  inhibition in vivo at 40 mg/kg: 22%

## Cc1nc2c(OCc3ccccc3)cccn2c1CC(=N)N
[1]
  inhibition in vivo at 5 mg/kg: 0%
[2]
  inhibition in vivo at 40 mg/kg: 79%

## Cc1nc2c(O)cccn2c1CC#N
[1]
  inhibition in vivo at 5 mg/kg: 0%
[2]
  inhibition in vivo at 40 mg/kg: 0%

## Cc1nc2c(OCc3ccccc3)cccn2c1CC(=O)O
[1]
  inhibition in vivo at 5 mg/kg: 24%
[2]
  inhibition in vivo at 40 mg/kg: 12%

## Cc1nc2c(OCc3ccccc3)cccn2c1C[S+](C)[O-] (centres undefined)
[1]
  inhibition in vivo at 5 mg/kg: 18%
[2]
  inhibition in vivo at 40 mg/kg: 0%

## CCc1nc2c(OCc3ccccc3)cccn2c1C
[4]
  ED50: 9.8 mg/kg
[2]
  inhibition in vivo at 40 mg/kg: 79%
[3]
  inhibition in vivo at 8 mg/kg: 27%
[5]
  inhibition in vivo at 2 mg/kg: 78%

## Cc1nc2c(OCc3ccccc3)cccn2c1C(C)(C)C#N
[4]
  ED50: 12.3 mg/kg
[1]
  inhibition in vivo at 5 mg/kg: 0%
[2]
  inhibition in vivo at 40 mg/kg: 57%

## c1ccc(COc2cccn3c4c(nc23)CCC4)cc1
[1]
  inhibition in vivo at 5 mg/kg: 0%
[2]
  inhibition in vivo at 40 mg/kg: 26%

## Cc1nc2c(OCc3ccccc3)cccn2c1CC(N)=O
[4]
  ED50: 27 mg/kg
[6]
  inhibition in vivo at 4 mg/kg: 0%
[1]
  inhibition in vivo at 5 mg/kg: 46%
[2]
  inhibition in vivo at 40 mg/kg: 28%

## Cc1nc2c(SCc3ccccc3)cccn2c1CC#N
[4]
  ED50: 7 mg/kg
[1]
  inhibition in vivo at 5 mg/kg: 89%
[2]
  inhibition in vivo at 40 mg/kg: 22%
[3]
  inhibition in vivo at 8 mg/kg: 2%

## Cc1nc2c(OCc3ccccc3)cccn2c1COC(=O)c1cccnc1
[1]
  inhibition in vivo at 5 mg/kg: 88%
[2]
  inhibition in vivo at 40 mg/kg: 87%
[3]
  inhibition in vivo at 8 mg/kg: 0%

## Cc1nc2c(OCc3ccccc3)cccn2c1CS(C)(=O)=O
[1]
  inhibition in vivo at 5 mg/kg: 0%
[2]
  inhibition in vivo at 40 mg/kg: 61%

## COC(=O)Cc1c(C)nc2c(OCc3ccccc3)cccn12
[1]
  inhibition in vivo at 5 mg/kg: 16%
[2]
  inhibition in vivo at 40 mg/kg: 23%

## Cc1nc2c(OCc3cccc(C(F)(F)F)c3)cccn2c1CC#N
[4]
  ED50: 6.5 mg/kg
[1]
  inhibition in vivo at 5 mg/kg: 30%
[2]
  inhibition in vivo at 40 mg/kg: 61%
[3]
  inhibition in vivo at 8 mg/kg: 38%

## Cc1nc2c(OCc3ccccn3)cccn2c1CC#N
[4]
  ED50: 2.4 mg/kg
[1]
  inhibition in vivo at 5 mg/kg: 29%
[2]
  inhibition in vivo at 40 mg/kg: 56%

## Cc1nc2c(OCc3cccc4ccccc34)cccn2c1CC#N
[4]
  ED50: 9.8 mg/kg
[1]
  inhibition in vivo at 5 mg/kg: 78%
[2]
  inhibition in vivo at 40 mg/kg: 0%
[3]
  inhibition in vivo at 8 mg/kg: 15%

## Cc1nc2c([S+]([O-])Cc3ccccc3)cccn2c1CC#N (centres undefined)
[4]
  ED50: 5 mg/kg
[1]
  inhibition in vivo at 5 mg/kg: 26%
[2]
  inhibition in vivo at 40 mg/kg: 37%

## Cc1nc2c(OCc3ccccc3)cccn2c1COC(=O)N(C)C
[1]
  inhibition in vivo at 5 mg/kg: 23%
[2]
  inhibition in vivo at 40 mg/kg: 75%
[3]
  inhibition in vivo at 8 mg/kg: 49%

## Cc1nc2c(S(=O)(=O)Cc3ccccc3)cccn2c1CC#N
[4]
  ED50: 16 mg/kg
[1]
  inhibition in vivo at 5 mg/kg: 6%
[2]
  inhibition in vivo at 40 mg/kg: 9%

## Cc1cn2cccc(OCc3ccccc3)c2n1
[4]
  ED50: 4 mg/kg
[1]
  inhibition in vivo at 5 mg/kg: 70%
[2]
  inhibition in vivo at 40 mg/kg: 62%
[3]
  inhibition in vivo at 8 mg/kg: 0%
[5]
  inhibition in vivo at 2 mg/kg: 61%

## Cc1nc2c(OCCCc3ccccc3)cccn2c1CC#N
[4]
  ED50: 4.3 mg/kg
[1]
  inhibition in vivo at 5 mg/kg: 80%
[2]
  inhibition in vivo at 40 mg/kg: 64%
[3]
  inhibition in vivo at 8 mg/kg: 8%

## Cc1nc2c(OCc3ccncc3)cccn2c1CC#N
[4]
  ED50: 2.6 mg/kg
[1]
  inhibition in vivo at 5 mg/kg: 36%
[2]
  inhibition in vivo at 40 mg/kg: 51%

## Cc1nc2c(OCc3ccccc3)cccn2c1COC(=O)C(C)(C)C
[4]
  ED50: 8 mg/kg
[2]
  inhibition in vivo at 40 mg/kg: 48%
[3]
  inhibition in vivo at 8 mg/kg: 12%
[5]
  inhibition in vivo at 2 mg/kg: 43%

## Cc1nc2c(OCc3ccccc3)cccn2c1CCC#N
[4]
  ED50: 1.5 mg/kg
[1]
  inhibition in vivo at 5 mg/kg: 20%
[2]
  inhibition in vivo at 40 mg/kg: 40%

## CC(=O)c1c(C)nc2c(OCc3ccccc3)cccn12
[1]
  inhibition in vivo at 5 mg/kg: 9%
[2]
  inhibition in vivo at 40 mg/kg: 57%

## Cc1nc2cc(CCc3ccccc3)ccn2c1CC#N
[4]
  ED50: 3 mg/kg
[2]
  inhibition in vivo at 40 mg/kg: 11%
[5]
  inhibition in vivo at 2 mg/kg: 26%

## Cc1nc2c(OCc3ccccc3)cccn2c1CC1=NCCN1
[2]
  inhibition in vivo at 40 mg/kg: 69%

## CC(=O)OCc1c(C)nc2c(OCc3ccccc3)cccn12
[4]
  ED50: 5.5 mg/kg
[1]
  inhibition in vivo at 5 mg/kg: 87%
[2]
  inhibition in vivo at 40 mg/kg: 88%
[3]
  inhibition in vivo at 8 mg/kg: 24%
[5]
  inhibition in vivo at 2 mg/kg: 54%

## Cc1nc2c(OCc3ccccc3)cccn2c1C(C)C#N (centres undefined)
[4]
  ED50: 2.9 mg/kg
[2]
  inhibition in vivo at 40 mg/kg: 74%
[3]
  inhibition in vivo at 8 mg/kg: 1%
[5]
  inhibition in vivo at 2 mg/kg: 4%

## N#CCc1c(C(F)(F)F)nc2c(OCc3ccccc3)cccn12
[1]
  inhibition in vivo at 5 mg/kg: 0%
[2]
  inhibition in vivo at 40 mg/kg: 0%

## Cc1nc2c(C[S+]([O-])c3ccccc3)cccn2c1C (centres undefined)
[2]
  inhibition in vivo at 40 mg/kg: 42%
[5]
  inhibition in vivo at 2 mg/kg: 0%
